Columns and labels:
[1] = system: NCI sixty human tumor cell line panel; experiment: NCI sixty human tumor cell line panel, single dose 10 μM; assay type: cell-based; conditions: for Mean % growth at 10 μM: mean growth percent over NCI 60 panel, single dose 10 μM; for activity at 10 µM: read-out: Mean % growth at 10 μM; for growth inhibition activity (in words): NCI 60 single dose 10 μM
[2] = system: mitotic spindle of HeLaM cells; assay type: cell-based; conditions: compound 10 μM + MG132 + ZM447439 (DMSO+MG132+ZM447439 3%)
HeLaM cells = experiment: Flow cytometry cell cycle analysis; assay type: cell-based; conditions: 72 hr post treatment (DMSO 14%)
Procedure, shortened: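 5 × 10^5 HeLaM cells plated, treated next day with test compound or DMSO for 24, 48 or 72 h. All cells (floating and attached) collected and fixed in 70% ethanol (final). […] 10 μg/ml, 30 min, 37 °C, then propidium iodide in PBS + 2% FBS. SubG1 gated; subG1 excluded before modeling live-cell cycle distribution.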

HDAC2 = HDAC2 (Homo sapiens, UniProt Q92769); experiment: HDAC-Glo inhibitor testing with recombinant HDAC2; assay type: biochemical
Chain of HDAC2 (Q92769 whole entry): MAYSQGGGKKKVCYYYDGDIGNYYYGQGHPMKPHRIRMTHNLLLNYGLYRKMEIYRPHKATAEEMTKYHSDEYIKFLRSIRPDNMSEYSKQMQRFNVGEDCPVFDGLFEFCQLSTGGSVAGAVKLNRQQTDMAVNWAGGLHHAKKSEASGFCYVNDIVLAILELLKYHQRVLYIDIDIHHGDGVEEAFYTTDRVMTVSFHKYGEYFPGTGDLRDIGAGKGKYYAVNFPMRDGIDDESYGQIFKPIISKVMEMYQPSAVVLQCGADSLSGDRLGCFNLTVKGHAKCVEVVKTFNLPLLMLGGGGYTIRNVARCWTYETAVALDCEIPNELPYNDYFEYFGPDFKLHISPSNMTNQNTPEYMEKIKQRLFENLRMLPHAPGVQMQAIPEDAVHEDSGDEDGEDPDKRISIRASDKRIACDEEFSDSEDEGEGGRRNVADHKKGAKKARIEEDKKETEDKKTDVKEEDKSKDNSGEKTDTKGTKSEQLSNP

HDAC8 = target: T1, HDAC8 (Homo sapiens, UniProt Q9BY41); experiment: HDAC-Glo inhibitor testing with recombinant HDAC8; assay type: biochemical; conditions: for remaining activity at 100 µM: read-out: HDAC8 activity remaining
T1 sequence (Q9BY41 1-377): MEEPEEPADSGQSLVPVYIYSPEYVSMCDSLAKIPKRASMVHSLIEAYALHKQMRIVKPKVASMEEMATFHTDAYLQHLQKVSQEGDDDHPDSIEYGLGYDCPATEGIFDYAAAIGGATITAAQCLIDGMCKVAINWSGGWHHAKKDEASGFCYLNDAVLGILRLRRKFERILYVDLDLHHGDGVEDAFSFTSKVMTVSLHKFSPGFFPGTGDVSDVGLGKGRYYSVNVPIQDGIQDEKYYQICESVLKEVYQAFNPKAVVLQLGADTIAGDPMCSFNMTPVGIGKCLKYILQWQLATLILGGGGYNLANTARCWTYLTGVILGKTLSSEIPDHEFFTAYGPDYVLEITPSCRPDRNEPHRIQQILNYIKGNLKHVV

HDAC6 = target: T2, HDAC6 (Homo sapiens, UniProt Q9UBN7); experiment: HDAC-Glo inhibitor testing with recombinant HDAC6; assay type: biochemical
T2 sequence (Q9UBN7 1-1215): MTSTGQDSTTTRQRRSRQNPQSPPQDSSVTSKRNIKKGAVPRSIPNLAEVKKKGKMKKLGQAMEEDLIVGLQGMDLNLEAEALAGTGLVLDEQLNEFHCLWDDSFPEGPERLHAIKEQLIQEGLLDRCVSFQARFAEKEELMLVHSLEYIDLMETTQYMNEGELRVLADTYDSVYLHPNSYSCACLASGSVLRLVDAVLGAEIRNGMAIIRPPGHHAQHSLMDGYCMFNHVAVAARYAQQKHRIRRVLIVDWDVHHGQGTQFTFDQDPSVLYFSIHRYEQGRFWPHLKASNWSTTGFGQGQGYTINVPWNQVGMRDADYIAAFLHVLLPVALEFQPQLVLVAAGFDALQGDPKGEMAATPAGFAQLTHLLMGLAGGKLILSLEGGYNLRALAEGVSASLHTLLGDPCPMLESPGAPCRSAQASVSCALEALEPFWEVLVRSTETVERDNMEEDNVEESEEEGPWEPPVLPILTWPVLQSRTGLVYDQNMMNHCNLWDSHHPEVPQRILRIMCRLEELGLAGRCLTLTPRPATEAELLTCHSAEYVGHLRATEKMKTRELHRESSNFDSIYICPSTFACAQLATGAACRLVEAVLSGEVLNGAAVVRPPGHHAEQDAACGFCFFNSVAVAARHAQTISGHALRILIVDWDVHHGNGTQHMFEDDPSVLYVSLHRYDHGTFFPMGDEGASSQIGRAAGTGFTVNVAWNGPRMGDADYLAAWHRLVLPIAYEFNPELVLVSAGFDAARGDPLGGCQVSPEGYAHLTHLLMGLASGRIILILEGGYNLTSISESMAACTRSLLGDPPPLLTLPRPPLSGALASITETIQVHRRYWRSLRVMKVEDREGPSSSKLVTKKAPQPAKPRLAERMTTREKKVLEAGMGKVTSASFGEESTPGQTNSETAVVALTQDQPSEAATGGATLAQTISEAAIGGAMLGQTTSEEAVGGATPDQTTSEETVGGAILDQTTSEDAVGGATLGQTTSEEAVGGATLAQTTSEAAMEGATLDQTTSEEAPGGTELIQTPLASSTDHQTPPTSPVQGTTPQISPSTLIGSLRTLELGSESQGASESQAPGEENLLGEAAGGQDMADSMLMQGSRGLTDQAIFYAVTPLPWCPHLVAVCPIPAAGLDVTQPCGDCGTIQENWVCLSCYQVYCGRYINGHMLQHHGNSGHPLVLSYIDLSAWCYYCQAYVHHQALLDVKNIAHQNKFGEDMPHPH

HDAC3 = HDAC3 (Homo sapiens, UniProt O15379); experiment: HDAC-Glo inhibitor testing with recombinant HDAC3; assay type: biochemical
Chain of HDAC3 (O15379 whole entry): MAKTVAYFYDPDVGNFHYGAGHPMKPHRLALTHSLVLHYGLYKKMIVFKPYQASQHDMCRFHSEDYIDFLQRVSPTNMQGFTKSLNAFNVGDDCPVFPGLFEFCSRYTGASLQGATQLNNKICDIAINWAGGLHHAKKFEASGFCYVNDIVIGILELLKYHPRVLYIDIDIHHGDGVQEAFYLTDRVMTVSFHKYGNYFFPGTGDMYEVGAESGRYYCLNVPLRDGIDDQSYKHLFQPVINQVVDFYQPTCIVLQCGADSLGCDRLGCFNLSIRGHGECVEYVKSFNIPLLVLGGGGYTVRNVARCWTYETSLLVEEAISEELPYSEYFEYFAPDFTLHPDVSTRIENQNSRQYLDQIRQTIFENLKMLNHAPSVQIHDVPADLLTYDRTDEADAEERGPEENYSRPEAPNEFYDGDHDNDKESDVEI
Chain of HDAC3 (Q9Y618 395-489 partner limits assumed): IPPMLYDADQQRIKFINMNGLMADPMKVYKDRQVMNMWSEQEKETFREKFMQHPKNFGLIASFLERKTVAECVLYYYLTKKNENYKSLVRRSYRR

HDAC1 = HDAC1 (Homo sapiens, UniProt Q13547); experiment: HDAC-Glo inhibitor testing with recombinant HDAC1; assay type: biochemical
Chain of HDAC1 (Q13547 whole entry): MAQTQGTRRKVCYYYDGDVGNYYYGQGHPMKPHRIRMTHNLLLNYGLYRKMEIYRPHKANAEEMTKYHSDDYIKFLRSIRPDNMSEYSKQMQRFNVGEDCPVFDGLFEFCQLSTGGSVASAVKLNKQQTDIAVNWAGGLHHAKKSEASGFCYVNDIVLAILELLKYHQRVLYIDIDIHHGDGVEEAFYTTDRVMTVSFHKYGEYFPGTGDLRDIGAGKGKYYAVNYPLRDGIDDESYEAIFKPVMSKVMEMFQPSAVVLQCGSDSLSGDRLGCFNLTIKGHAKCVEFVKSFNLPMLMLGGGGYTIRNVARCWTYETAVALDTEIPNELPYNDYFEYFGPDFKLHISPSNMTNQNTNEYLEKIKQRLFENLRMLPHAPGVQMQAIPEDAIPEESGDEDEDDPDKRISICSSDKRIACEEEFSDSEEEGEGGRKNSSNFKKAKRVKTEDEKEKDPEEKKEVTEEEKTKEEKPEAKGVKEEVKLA

| Compound | activity at 10 µM ([1]; Homo sapiens) [%] | other results |
| --- | --- | --- |
| O=C(Cc1ccc(/C=C/C(=O)c2ncc[nH]2)cc1)Nc1ccc(S(F)(F)(F)(F)F)cc1 [IPE-10, (E)-2-(-4(3-(1H-imidazol-2-yl)-3-oxoprop-1-en-1-yl)phenyl)-N-(4-pentafluorosulfaneyl)acetamide] | – | Mean % growth at 10 μM [1]: 64.07% |
| O=C(Cc1ccc(C(O)CC(=O)c2ccccc2O)cc1)Nc1ccccc1 (stereo not drawn) [HPE-34, 2-(4-(1-Hydroxy-3-(2-hydroxyphenyl)-3-oxopropyl)phenyl)-N-phenylacetamide] | 89.6 | – |
| CN1CCc2c(c3ccccc3n2Cc2ccc(C(=O)NO)cc2)C1 [Tubastatin A, reference compound] | – | spindle collapse [2]: did not produce the same aberrant spindle; subG1 population (HeLaM cells): little effect on subG1 |
| Cn1ccnc1C(=O)/C=C/c1ccc(CC(=O)NC2CCCCC2)cc1 [IPE-15, (E)-N-Cyclohexyl-2-(4-(3-(1-methyl-1H-imidazol-2-yl)-3-oxoprop-1-en-1-yl)phenyl)acetamide] | 57.7 | – |
| O=C(Cc1ccc(/C=C/C(=O)c2ncccn2)cc1)Nc1ccccc1 [PPE-31, (E)-2-(4-(3-Oxo-3-(pyrimidin-2-yl)prop-1-en-1-yl)phenyl)-N-phenylacetamide] | 99.1 | – |
| O=C(Cc1ccc(/C=C/C(=O)c2ncc[nH]2)cc1)NC1CCCCC1 [IPE-2, (E)-2-(4-(3-(1H-Imidazol-2-yl)-3-oxoprop-1-en-1-yl)phenyl)-N-cyclohexylacetamide] | 70 | growth inhibition activity (in words) [1]: almost completely inactive |
| O=C(Cc1ccc(/C=C/C(=O)c2ccccc2O)cc1)Nc1ccccc1 [HPE-32, (E)-2-(4-(3-(2-Hydroxyphenyl)-3-oxoprop-1-en-1-yl)phenyl)-N-phenylacetamide] | 85.9 | – |
| CN(C)c1ccc(NC(=O)Cc2ccc(/C=C/C(=O)c3ccccc3O)cc2)cc1 [HPE-35, (E)-N-(4-(Dimethylamino)phenyl)-2-(4-(3-(2-hydroxyphenyl)-3-oxoprop-1-en-1-yl)phenyl)acetamide] | 85.9 | – |
| CCn1ccnc1C(=O)/C=C/c1ccc(CC(=O)Nc2ccc(F)cc2)cc1 [IPE-21, (E)-2-(4-(3-(1-Ethyl-1H-imidazol-2-yl)-3-oxoprop-1-en-1-yl)phenyl)-N-(4-fluorophenyl)acetamide] | 29.2 | – |
| 4-(3-(2-Hydroxyphenyl)-3-oxopropyl)phenyl)-N-(naphthalen-1-yl)acetamide [HPE-33] | – | Mean % growth at 10 μM [1]: 91.98% |
| C#Cc1ccc(NC(=O)Cc2ccc(/C=C/C(=O)c3nccn3C)cc2)cc1 [IPE-27, (E)-N-(4-Ethynylphenyl)-2-(4-(3-(1-methyl-1H-imidazol-2-yl)-3-oxoprop-1-en-1-yl)phenyl)acetamide] | 53.5 | IC50 (HDAC2): > 100 µM; IC50 (HDAC8): 12 ± 1 µM; remaining activity at 100 µM (HDAC8): 20 to 60%; IC50 (HDAC6): > 100 µM; IC50 (HDAC3): > 100 µM; IC50 (HDAC1): > 100 µM |
| Cn1ccnc1C(=O)/C=C/c1ccc(CC(=O)Nc2ccc(C(F)(F)F)cc2)cc1 [IPE-23, (E)-2-(4-(3-(1-methyl-1H-imidazol-2-yl)-3-oxoprop-1-en-1-yl)phenyl)-N-(4-(trifluoromethyl)phenyl)acetamide] | 13 | – |
| O=C(Cc1ccc(/C=C/C(=O)c2nccn2Cc2ccccc2)cc1)Nc1ccc(F)cc1 [IPE-20, (E)-2-(4-(3-(1-Benzyl-1H-imidazol-2-yl)-3-oxoprop-1-en-1-yl)phenyl)-N-(4-fluorophenyl)acetamide] | 54.7 | – |
| O=C(Cc1ccc(/C=C/C(=O)c2ncc[nH]2)cc1)Nc1cccc2ccccc12 [IPE-6, (E)-2-(4-(3-(1H-imidazol-2-yl)-3-oxoprop-1-en-1-yl)phenyl)-N-(naphthalen-1-yl)acetamide] | 76.3 | – |
| Cn1ccnc1C(=O)C1CC1c1ccc(CC(=O)Nc2ccc(Br)cc2)cc1 (stereo not drawn) [IPE-29, N-(4-bromophenyl)-2-(4-(2-(1-methyl-1H-imidazole-2-carbonyl)cyclopropyl)phenyl)acetamide] | 98.7 | remaining activity at 100 µM (HDAC8): 20 to 60%; growth inhibition activity (in words) [1]: virtually inactive |
| CN(C)c1ccc(NC(=O)Cc2ccc(/C=C/C(=O)c3ncc[nH]3)cc2)cc1 [IPE-5, (E)-2-(4-(3-(1H-imidazol-2-yl)-3-oxoprop-1-en-1-yl)phenyl)-N-(4-(dimethylamino)phenyl)acetamid] | 52.1 | – |
| Cn1ccnc1C(=O)/C=C/c1ccc(CC(=O)Nc2ccc(Cl)cc2)cc1 [IPE-17, (E)-N-(4-chlorophenyl)-2-(4-(3-(1-methyl-1H-imidazol-2-yl)-3-oxoprop-1-en-1-yl)phenyl)acetamide] | 19.3 | – |
| O=C(Cc1ccc(/C=C/C(=O)c2ncc[nH]2)cc1)Nc1ccc(C(F)(F)F)cc1 [IPE-11, (E)-2-(4-(3-(1H-Imidazole-2-yl)-3-oxoprop-1-en-1-yl)phenyl)-N-(4-(trifluoromethyl)phenyl)acetamide] | 23.5 | – |
| O=C(Cc1ccc(/C=C/C(=O)c2ncc[nH]2)cc1)Nc1c(F)c(F)c(F)c(F)c1F [IPE-13, (E)-2-(-4(3-(1H-imidazol-2-yl)-3-oxoprop-1-en-1-yl)phenyl)-N-(perfluorophenyl)acetamide] | 91.8 | – |
| O=C(Cc1ccc(/C=C/C(=O)c2nccs2)cc1)Nc1ccccc1 [TPE-30, (E)-2-(4-(3-Oxo-3-(thiazol-2-yl)prop-1-en-1-yl)phenyl)-N-phenylacetamide] | 84.3 | growth inhibition activity (in words) [1]: inactive |
| COc1ccc(NC(=O)Cc2ccc(/C=C/C(=O)c3ncc[nH]3)cc2)cc1 [IPE-4, (E)-2-(4-(3-(1H-imidazol-2-yl)-3-oxoprop-1-en-1-yl)phenyl)-N-(4-methoxyphenyl)acetamide] | 66.8 | – |
| O=C(Cc1ccc(/C=C/C(=O)c2ncc[nH]2)cc1)Nc1cc(F)c(F)c(F)c1 [IPE-12, (E)-2-(-4(3-(1H-imidazol-2-yl)-3-oxoprop-1-en-1-yl)phenyl)-N-(3,4,5-trifluorophenyl)acetamide] | 51.1 | – |
| O=C(Cc1ccc(/C=C/C(=O)c2ncc[nH]2)cc1)Nc1ccccc1 [IPE-1, (E)-2-(4-(3-(1H-Imidazol-2-yl)-3-oxoprop-1-en-1-yl)phenyl)-N-phenylacetamide] | 45.3 | inhibition at 10 µM ([1]; Homo sapiens, read-out: growth inhibition at 10 μM): > 50% |
| O=C(Cc1ccc(/C=C/C(=O)c2ncc[nH]2)cc1)Nc1cc(C(F)(F)F)cc(C(F)(F)F)c1 [IPE-14, (E)-2-(-4(3-(1H-imidazol-2-yl)-3-oxoprop-1-en-1-yl)phenyl)-N-(bis(3,5-trifluoromethyl)phenyl)acetamide] | – | Mean % growth at 10 μM [1]: 77.21% |
| O=C(Cc1ccc(CCC(=O)c2ncc[nH]2)cc1)Nc1ccccc1 [IPE-28, 2-(4-(3-(1H-imidazol-2-yl)-3-oxopropyl)phenyl)-N-phenylacetamide] | 92.8 | growth inhibition activity (in words) [1]: virtually inactive |
| O=C(Cc1ccc(/C=C/C(=O)c2ccccc2O)cc1)Nc1cccc2ccccc12 [HPE-36, (E)-2-(4-(3-(2-Hydroxyphenyl)-3-oxoprop-1-en-1-yl)phenyl)-N-(naphthalen-1-yl)acetamide] | 96.2 | – |

From PMC8530978 (Bioorganic chemistry, 2021)
